Measurements gathered from unrelated publications.
Protocols differ between the studies behind these lines.
Target: Serine/threonine-protein kinase PAK 3 (PAK3, Homo sapiens, UniProt O75914)

| test | setting | endpoint | value | Compound |
| --- | --- | --- | --- | --- |
| enzyme activity, inhibitor, radiometric | 1 µM | remaining activity | 87% | CC(C)(C)c1nc2c(s1)c1nc(N)ncc1c1ccc(NS(=O)(=O)c3c(F)cccc3F)c(F)c12 |
| cell-free assay, competition with immobilised ligand | 1 µM | remaining binding | 97% | CN(C)CC#Cc1ccc(OCCCc2sc(N3CCc4cccc(C(=O)Nc5nc6ccccc6s5)c4C3)nc2C(=O)O)c(F)c1 |
| cell-free assay | 0.5 µM | remaining signal | 94.3% | O=C1Nc2ccc(Cl)cc2C1=Cc1cc(Cl)c(O)c(Cl)c1 |
| enzyme activity, inhibitor | 1 µM | inhibition | < 20% | CCCS(=O)(=O)Nc1ccc(F)c(C(=O)c2c[nH]c3ncc(-c4ccc(Cl)cc4)cc23)c1F |
| enzyme activity, inhibitor | 10 µM | inhibition | 74% | CNC(=O)c1cc(Oc2ccc(NC(=O)Nc3ccc(Cl)c(C(F)(F)F)c3)cc2)ccn1 |
| enzyme activity, inhibitor | 1 µM | inhibition | 3% | COc1cc2ncnc(Nc3ccc(Oc4ccccc4)cc3C)c2cc1OC |
| enzyme activity, inhibitor | 1 µM | inhibition | -12% | COc1ccccc1N1CCN(c2ncnc3[nH]nc(Br)c23)CC1 |
| cell-free assay | 0.5 µM | remaining signal | 106% | COc1cc2ncnc(Nc3ccc(F)c(Cl)c3)c2cc1OCCCN1CCOCC1 |
| cell-free assay, competition with immobilised ligand | 1 µM | remaining binding | 100% | O=C(O)c1cc(-c2ccc(C3CCNCC3)cc2)c2ccc(-c3ccc(C(F)(F)F)cc3)cc2c1 |
| enzyme activity, inhibitor | 23.5 nM | remaining activity | 3.6% | Cc1ccc(C(=O)Nc2ccc(CN3CCN(C)CC3)c(C(F)(F)F)c2)cc1C#Cc1cnc2cccnn12 |
| enzyme activity, inhibitor | 10 µM | remaining activity | 51% | CCCOc1ccc(OC)c(F)c1C(=O)c1ccc(C(=O)N[C@@H]2CNC[C@H]2NC(=O)c2ccc3[nH]ncc3c2)cc1 |
| cell-free assay, competition with immobilised ligand | 1 µM | remaining binding | 91% | CNC(=O)Nc1ccc2c(c1)CC[C@@]21OC(=O)N(CC(=O)N(Cc2ccc(F)cc2)[C@@H](C)C(F)(F)F)C1=O |
| binding | 1 µM | remaining binding | 100% | N[C@H]1CCN(c2nccc(-c3cnn4ncccc34)n2)C1 |
| enzyme activity, inhibitor | 5 µM | remaining activity | 97.4% | O=C(Nc1cnn(-c2csc(C(=O)NC3COC3)c2)c1)Nc1ccccc1Cl |
| cell-free assay, competition with immobilised ligand | 1 µM | remaining binding | 100% | Cc1nc(C2CCN(C(=O)c3ccc(OC(F)(F)F)cc3N)CC2)c2ncc(N3CCN(C)CC3)cc2n1 |
| enzyme activity, inhibitor | 1 µM | inhibition | -10% | CN1CC(Oc2cnc(C#N)cc2-c2ccn3nc(NC(=O)C4CC4)cc3c2)C1 |
| enzyme activity, inhibitor | 10 µM | inhibition | 61% | Cc1ccc(Nc2nccc(N(C)c3ccc4c(C)n(C)nc4c3)n2)cc1S(N)(=O)=O |
| cell-free assay | 0.5 µM | remaining signal | 102% | C[S+]([O-])c1ccc(-c2nc(-c3ccncc3)c(-c3ccc(F)cc3)[nH]2)cc1 (stereo not shown) |
| cell-free assay, competition with immobilised ligand | 0.1 µM | remaining binding | 100% | Cn1cc(Cl)c2c(Oc3c(F)cc(Nc4cc(Cl)nc(N)n4)cc3F)ccnc21 |
